The record followed here is ChEMBL document CHEMBL1268974, “Synthesis and antitumour activity of glycyrrhetinic acid derivatives” (Bioorg Med Chem, 2010).

Assay [1] is described as follows: Cytotoxicity against human Lipo cells after 96 hrs by SRB assay. Type of assay: functional, cell-based. To be noted: Homo sapiens, Lipo, 96 h.
In another assay the test system is FaDu. Put plainly: Cytotoxicity against human FADU cells after 96 hrs by SRB assay. The assay is classed as functional, cell-based.
The next assay has as its system SW480. Put plainly: Cytotoxicity against human SW480 cells after 96 hrs by SRB assay. Conditions: SW480, 96 h. Type of assay: functional, cell-based.
The test system of a further assay is HT-29. Put plainly: Cytotoxicity against human HT-29 cells after 96 hrs by SRB assay. The assay is classed as functional, cell-based. Conditions: HT-29, 96 h.
In a further assay the test system is HCT-116. Put plainly: Cytotoxicity against human HCT116 cells after 96 hrs by SRB assay. The assay is classed as functional, cell-based. To be noted: HCT-116, 96 h.
In a further assay the test system is SW-1736. Put plainly: Cytotoxicity against human SW1736 cells after 96 hrs by SRB assay. Type of assay: functional, cell-based. Conditions: Homo sapiens, SW-1736, 96 h.
Assay [2] in a line: Cytotoxicity against human 518A2 cells after 96 hrs by SRB assay. The assay is classed as functional, cell-based. To be noted: 518A2, 96 h.
The next assay has as its system 8505C. Put plainly: Cytotoxicity against human 8505C cells after 96 hrs by SRB assay. The assay is classed as functional, cell-based. Conditions: Homo sapiens, 8505C, 96 h.
The test system of another assay is DLD-1. Put plainly: Cytotoxicity against human DLD1 cells after 96 hrs by SRB assay. Type of assay: functional, cell-based. Conditions: Homo sapiens, DLD-1, 96 h.
For assay [3], the system named is A549. Put plainly: Cytotoxicity against human A549 cells after 96 hrs by SRB assay. The assay is classed as functional, cell-based. Conditions: Homo sapiens, A549, 96 h.
The subject of another assay is MCF7. Put plainly: Cytotoxicity against human MCF7 cells after 96 hrs by SRB assay. Type of assay: functional, cell-based. To be noted: Homo sapiens, MCF7, 96 h.
In the next assay the test system is A-431. Put plainly: Cytotoxicity against human A431 cells after 96 hrs by SRB assay. The assay is classed as functional, cell-based. Conditions: A-431, 96 h.
A further assay concerns HCT-8. Put plainly: Cytotoxicity against human HCT8 cells after 96 hrs by SRB assay. Type of assay: functional, cell-based. To be noted: HCT-8, 96 h.
A further assay has as its system A2780. Put plainly: Cytotoxicity against human A2780 cells after 96 hrs by SRB assay. The assay is classed as functional, cell-based. To be noted: Homo sapiens, A2780, 96 h.
A short description of assay [4]: Cytotoxicity against human A253 cells after 96 hrs by SRB assay. Type of assay: functional, cell-based. Conditions: Homo sapiens, A253, 96 h.
The nature of assay [5]: Cytotoxicity against mouse NIH/3T3 cells after 96 hrs by SRB assay. Type of assay: cell-based. Conditions: NIH3T3, 96 h.
The subject of assay [6] is A549. Put plainly: Induction of apoptosis in human A549 cells at IC90 concentration after 24 to 48 hrs using acridine orange/ethidium bromide dye by fluorescence microscopic analysis. The assay is classed as functional, cell-based. The gist of the method: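 About 500,000 cells were seeded in flasks and grown for 24 h, then the medium was replaced with compound-containing medium. After 24–48 h, floating cells in the supernatant were pelleted, washed and resuspended in PBS, mixed with acridine orange/ethidium bromide and examined by fluorescence microscopy. Green nuclear fluorescence was scored as apoptotic and red nuclei as necrotic.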

pIC50: −log10 of the molar value. Active and inactive are the calls of the source. The calls are words filed in the database; no cut-off is given here.

In the case of `COC(=O)[C@@]1(C)CC[C@]2(C)CC[C@]3(C)C(=CC(=O)[C@@H]4[C@@]5(C)CC[C@H](OC(=O)[C@H](C)N)C(C)(C)[C@@H]5CC[C@]43C)[C@@H]2C1` [listing 1 of 2 here], the pIC50 in assay [1] was 5.37; with FaDu, 5.34; with SW480, 5.45; in the assay with HT-29, 5.54; in the assay with HCT-116, 5.56; in the assay on SW-1736, 5.49. Further, the pIC50 in assay [2] is 5.45; with 8505C it was 5.37; with DLD-1, 5.35; in the assay on A549 [3] it was 5.56; in the assay with MCF7, 5.45; with A-431, 5.46. Moreover, the pIC50 in the assay with HCT-8 is 5.55; with A2780 it was 5.53; in [4] it was 5.44.
For the compound `COC(=O)[C@@]1(C)CC[C@]2(C)CC[C@]3(C)C(=CC(=O)[C@@H]4[C@@]5(C)CC[C@H](OC(=O)[C@@H](C)N)C(C)(C)[C@@H]5CC[C@]43C)[C@@H]2C1`, the pIC50 in assay [1] was 5.45; in the assay on FaDu, 5.65; with SW480, 5.45; in the assay with HT-29, 5.55; with HCT-116, 5.65; in the assay with SW-1736, 5.65. Also, the pIC50 in assay [2] is 5.65; with 8505C, 5.53; in the assay on DLD-1, 5.47; in the assay on A549 [3] it was 5.65; in the assay with MCF7 it was 5.65; in the assay with A-431 it was 5.63. In addition, the pIC50 (in the assay with HCT-8; in the assay with A2780; in assay [4]) was 5.65 each time.
In the case of `CC1(C)[C@@H](O)CC[C@]2(C)[C@H]3C(=O)C=C4[C@@H]5C[C@@](C)(C(=O)OCc6ccccc6)CC[C@]5(C)CC[C@@]4(C)[C@]3(C)CC[C@@H]12`, the pIC50 in assay [1] was 4.94; in the assay on FaDu, 5.26; in the assay on SW480, 5.21; with HT-29, 4.94; in the assay on HCT-116, 4.69; in the assay with SW-1736 it was 5.56. The pIC50 in assay [2] is 4.74; in the assay with 8505C, 5.09; in the assay on DLD-1 it was 4.64; in [5], 4.68; with A549 [3], 5.21; in the assay with MCF7, 4.87. In addition, the pIC50 in the assay on A-431 is 4.63; in the assay on HCT-8, 4.60; with A2780 it was 4.69; in assay [4], 4.97.
Regarding `COC(=O)[C@@]1(C)CC[C@]2(C)CC[C@]3(C)C(=CC(=O)[C@@H]4[C@@]5(C)CC[C@H](OC(=O)CN)C(C)(C)[C@@H]5CC[C@]43C)[C@@H]2C1`, the outcome in the assay with A549 [6] was Active.
For the compound `CC(C)OC(=O)[C@@]1(C)CC[C@]2(C)CC[C@]3(C)C(=CC(=O)[C@@H]4[C@@]5(C)CC[C@H](OC(=O)[C@H](C)N)C(C)(C)[C@@H]5CC[C@]43C)[C@@H]2C1`, the pIC50 in [1] was 5.45; in the assay with FaDu it was 5.27; in the assay on SW480 it was 5.46; with HT-29, 5.34; in the assay with HCT-116, 5.30; in the assay with SW-1736, 5.45. Also, the pIC50 in assay [2] was 5.29; in the assay with 8505C, 5.46; with DLD-1 it was 5.26; in the assay with A549 [3] it was 5.46; with MCF7, 5.45; in the assay with A-431 it was 5.46. The pIC50 in the assay on HCT-8 was 5.29; in the assay on A2780, 5.68; in assay [4] it was 5.45.
On to `CCOC(=O)[C@@]1(C)CC[C@]2(C)CC[C@]3(C)C(=CC(=O)[C@@H]4[C@@]5(C)CC[C@H](OC(=O)[C@H](C)N)C(C)(C)[C@@H]5CC[C@]43C)[C@@H]2C1`, for which the pIC50 is 5.56 in [1]; 5.37 with FaDu; 5.55 in the assay on SW480; 5.60 in the assay on HT-29; 5.55 in the assay with HCT-116; 5.53 with SW-1736. Moreover, the pIC50 in [2] was 5.57; in the assay with 8505C it was 5.41; with DLD-1, 5.43; with A549 [3], 5.46; in the assay with MCF7 it was 5.45; with A-431, 5.64. In addition, the pIC50 with HCT-8 was 5.66; in the assay with A2780, 5.59; in [4], 5.63.
In the case of `COC(=O)[C@@]1(C)CC[C@]2(C)CC[C@]3(C)C(=CC(=O)[C@@H]4[C@@]5(C)CC[C@H](OC(=O)[C@H](C)N)C(C)(C)[C@@H]5CC[C@]43C)[C@@H]2C1` [listing 2 of 2 here], in the assay on A549 [6], the result was Active.
With `CC(C)OC(=O)[C@@]1(C)CC[C@]2(C)CC[C@]3(C)C(=CC(=O)[C@@H]4[C@@]5(C)CC[C@H](O)C(C)(C)[C@@H]5CC[C@]43C)[C@@H]2C1`, the pIC50 in assay [1] was 4.80; with FaDu, 4.84; with SW480, 4.81; in the assay with HT-29, 4.80; in the assay with HCT-116 it was 4.58; with SW-1736 it was 4.89. Besides, the pIC50 in assay [2] is 4.74; with 8505C, 4.85; in the assay on DLD-1 it was 4.56; in [5] it was 4.49; in the assay on A549 [3] it was 4.84; in the assay with MCF7, 4.79. In addition, the pIC50 was 4.49 in the assay on A-431, 4.62 with HCT-8, 4.60 in the assay on A2780 and 4.80 in [4].
Take `CC(C)OC(=O)[C@@]1(C)CC[C@]2(C)CC[C@]3(C)C(=CC(=O)[C@@H]4[C@@]5(C)CC[C@H](OC(=O)[C@@H](C)N)C(C)(C)[C@@H]5CC[C@]43C)[C@@H]2C1`: the pIC50 in assay [1] is 5.33; in the assay with FaDu, 5.26; in the assay on SW480, 5.46; in the assay with HT-29, 5.46; in the assay with HCT-116, 5.32; with SW-1736, 5.46. Besides, the pIC50 is 5.26 in [2]; 5.45 with 8505C; 5.25 in the assay on DLD-1; 5.50 in the assay on A549 [3]; 5.45 in the assay with MCF7; 5.51 with A-431. In addition, the pIC50 was 5.48 with HCT-8, 5.77 in the assay with A2780 and 5.46 in [4]. Also, the outcome in the assay on A549 [6] was Active.
Take `CCOC(=O)[C@@]1(C)CC[C@]2(C)CC[C@]3(C)C(=CC(=O)[C@@H]4[C@@]5(C)CC[C@H](O)C(C)(C)[C@@H]5CC[C@]43C)[C@@H]2C1`: the pIC50 in assay [1] was 4.56; with FaDu, 4.62; with SW480 it was 4.72; in the assay on HT-29, 4.65; in the assay with HCT-116, 4.67; with SW-1736 it was 4.87. Besides, the pIC50 in assay [2] is 4.60; in the assay with 8505C it was 4.61; in the assay on DLD-1, 4.55; in assay [5], 4.63; in the assay with A549 [3], 4.64; with MCF7 it was 4.73. In addition, the pIC50 is 4.63 with A-431, 4.36 in the assay with HCT-8, 4.57 in the assay on A2780 and 4.60 in assay [4].
As to `COC(=O)[C@@]1(C)CC[C@]2(C)CC[C@]3(C)C(=CC(=O)[C@@H]4[C@@]5(C)CC[C@H](O)C(C)(C)[C@@H]5CC[C@]43C)[C@@H]2C1`, the pIC50 in assay [1] is 4.69; with FaDu, 4.63; with SW480, 4.79; with HT-29, 4.56; with HCT-116, 4.66; in the assay with SW-1736 it was 4.46. Moreover, the pIC50 in assay [2] is 4.56; in the assay on 8505C it was 4.58; in the assay with DLD-1 it was 4.58; in assay [5] it was 4.64; in the assay with A549 [3], 4.63; in the assay on MCF7, 4.65. Besides, the pIC50 was 4.60 with A-431, 4.61 in the assay with HCT-8, 4.59 in the assay with A2780 and 4.71 in [4].
As for `CC1(C)[C@@H](O)CC[C@]2(C)[C@H]3C(=O)C=C4[C@@H]5C[C@@](C)(C(=O)O)CC[C@]5(C)CC[C@@]4(C)[C@]3(C)CC[C@@H]12` [ENOXOLONE], the pIC50 in [1] is 4.09; with FaDu, 4.07; in the assay on SW480, 4.06; in the assay with HT-29, 4.10; with HCT-116, 4.10; with SW-1736, 4.11. The pIC50 is 4.08 in assay [2]; 4.06 with 8505C; 4.09 in the assay with DLD-1; 4.73 in [5]; 4.08 in the assay on A549 [3]; 4.07 with MCF7. Moreover, the pIC50 in the assay with A-431 was 4.10; in the assay with HCT-8 it was 4.10; in the assay on A2780, 4.13; in [4], 4.09. Also, the outcome in the assay on A549 [6] was Active.
For the compound `CCOC(=O)[C@@]1(C)CC[C@]2(C)CC[C@]3(C)C(=CC(=O)[C@@H]4[C@@]5(C)CC[C@H](OC(=O)[C@@H](C)N)C(C)(C)[C@@H]5CC[C@]43C)[C@@H]2C1`, the pIC50 is 5.38 in assay [1]; 5.41 in the assay with FaDu; 5.48 in the assay on SW480; 5.36 with HT-29; 5.37 with HCT-116; 5.39 with SW-1736. The pIC50 in [2] was 5.56; in the assay on 8505C it was 5.35; in the assay on DLD-1, 5.35; in the assay with A549 [3], 5.36; with MCF7, 5.45; in the assay with A-431, 5.56. The figures for the pIC50 (in the assay with HCT-8; in the assay with A2780; in [4]) were 5.62, 5.49 and 5.59, respectively.
